Source: ChEMBL document CHEMBL1131626 (J Med Chem, 1998)
Blank lines part the entries; values can stand above or below the molecule they belong to.

Key:
[1] = molecular target: T1, Progesterone receptor (Mus musculus) (UniProt Q00175); assay: Effect on pregnancy in mice as corpora lutea at 3 mg/mouse dose with simultaneous 0.5 mg RU-486 dose; format: functional, organism-based
T1 sequence (whole entry): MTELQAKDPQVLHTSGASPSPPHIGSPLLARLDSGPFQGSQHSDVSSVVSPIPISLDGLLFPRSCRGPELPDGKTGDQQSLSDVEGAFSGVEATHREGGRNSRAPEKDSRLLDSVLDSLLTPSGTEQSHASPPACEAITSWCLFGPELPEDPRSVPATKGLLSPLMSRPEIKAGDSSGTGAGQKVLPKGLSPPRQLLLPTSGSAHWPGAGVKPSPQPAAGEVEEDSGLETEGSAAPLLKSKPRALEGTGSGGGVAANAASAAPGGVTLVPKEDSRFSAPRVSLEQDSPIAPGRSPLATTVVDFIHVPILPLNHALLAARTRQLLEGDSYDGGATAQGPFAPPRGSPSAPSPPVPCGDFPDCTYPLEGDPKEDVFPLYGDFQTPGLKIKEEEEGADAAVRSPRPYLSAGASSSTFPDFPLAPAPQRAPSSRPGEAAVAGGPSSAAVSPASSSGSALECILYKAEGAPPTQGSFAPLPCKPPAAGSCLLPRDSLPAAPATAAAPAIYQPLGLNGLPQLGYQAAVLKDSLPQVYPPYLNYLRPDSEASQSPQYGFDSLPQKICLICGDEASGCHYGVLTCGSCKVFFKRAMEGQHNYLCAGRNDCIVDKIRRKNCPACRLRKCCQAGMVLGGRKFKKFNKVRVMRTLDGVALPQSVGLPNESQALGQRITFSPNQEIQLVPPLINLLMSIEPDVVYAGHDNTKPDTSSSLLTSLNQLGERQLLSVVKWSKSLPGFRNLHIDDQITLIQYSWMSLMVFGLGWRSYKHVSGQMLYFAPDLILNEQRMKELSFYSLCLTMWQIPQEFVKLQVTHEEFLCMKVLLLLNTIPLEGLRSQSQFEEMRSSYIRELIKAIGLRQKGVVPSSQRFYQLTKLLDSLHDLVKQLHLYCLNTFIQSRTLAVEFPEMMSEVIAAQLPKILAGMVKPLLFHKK
Procedure, shortened: (§1)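 Mature virgin ICR mice, 10-12 weeks old, mated overnight; vaginal plug marks day 1. Oral RU486 0.5 mg (~15 mg/kg), alone or with test compound (mg/mouse), on days 2-4. Compounds in ethanol diluted with corn oil, 0.1 mL. Oil controls. Necropsy on day 8 to count corpora lutea and implantation sites and to score pregnancy. Student t-test.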

[2] = molecular target: T1, Progesterone receptor (Mus musculus); assay: Effect on pregnancy in mice as percent pregnant at 1 mg/mouse dose with simultaneous 0.5 mg RU-486 dose; format: functional; procedure, shortened: as §1
[3] = molecular target: T1, Progesterone receptor (Mus musculus); assay: Effect on pregnancy in mice as percent pregnant at 3 mg/mouse dose with simultaneous 0.5 mg RU-486 dose; format: functional; procedure, shortened: as §1
[4] = molecular target: T1, Progesterone receptor (Mus musculus); assay: Effect on pregnancy in mice as corpora lutea at 1 mg/mouse dose with simultaneous 0.5 mg RU-486 dose; format: functional, organism-based; procedure, shortened: as §1
[5] = molecular target: T1, Progesterone receptor (Mus musculus); assay: Effect on pregnancy in mice as number pregnant/mated at 3 mg/mouse dose with simultaneous 0.5 mg RU-486 dose; out of 9; format: functional; procedure, shortened: as §1
[6] = molecular target: T1, Progesterone receptor (Mus musculus); assay: Effect on pregnancy in mice as number pregnant/mated at 1 mg/mouse dose with simultaneous 0.5 mg RU-486 dose; out of 11; format: functional; procedure, shortened: as §1
[7] = molecular target: T1, Progesterone receptor (Mus musculus); assay: Effect on pregnancy in mice as implantation at 1 mg/mouse dose with simultaneous 0.5 mg RU-486 dose; format: functional; procedure, shortened: as §1
[8] = molecular target: T1, Progesterone receptor (Mus musculus); assay: Effect on pregnancy in mice as implantation at 3 mg/mouse dose with simultaneous 0.5 mg RU-486 dose; format: functional; procedure, shortened: as §1
[9] = molecular target: T1, Progesterone receptor (Mus musculus); assay: Effect on pregnancy in mice as implantation at 10 mg/mouse dose with simultaneous 0.5 mg RU-486 dose; format: functional; procedure, shortened: as §1
[10] = molecular target: T1, Progesterone receptor (Mus musculus); assay: Effect on pregnancy in mice as corpora lutea at 10 mg/mouse dose with simultaneous 0.5 mg RU-486 dose; format: functional, organism-based; procedure, shortened: as §1
[11] = molecular target: T1, Progesterone receptor (Mus musculus); assay: Effect on pregnancy in mice as number pregnant/mated at 1 mg/mouse dose with simultaneous 0.5 mg RU-486 dose; out of 10; format: functional; procedure, shortened: as §1
[12] = molecular target: T1, Progesterone receptor (Mus musculus); assay: Effect on pregnancy in mice as number pregnant/mated at 30 mg/mouse dose with simultaneous 0.5 mg RU-486 dose; out of 10; format: functional; procedure, shortened: as §1
[13] = molecular target: T1, Progesterone receptor (Mus musculus); assay: Effect on pregnancy in mice as percent pregnant at 30 mg/mouse dose with simultaneous 0.5 mg RU-486 dose; format: functional; procedure, shortened: as §1
[14] = molecular target: T1, Progesterone receptor (Mus musculus); assay: Effect on pregnancy in mice as percent pregnant at 10 mg/mouse dose with simultaneous 0.5 mg RU-486 dose; format: functional; procedure, shortened: as §1
[15] = molecular target: T1, Progesterone receptor (Mus musculus); assay: Effect on pregnancy in mice as corpora lutea at 30 mg/mouse dose with simultaneous 0.5 mg RU-486 dose; format: functional, organism-based; procedure, shortened: as §1
[16] = molecular target: T1, Progesterone receptor (Mus musculus); assay: Effect on pregnancy in mice as number pregnant/mated at 10 mg/mouse dose with simultaneous 0.5 mg RU-486 dose; out of 10; format: functional; procedure, shortened: as §1
[17] = molecular target: T1, Progesterone receptor (Mus musculus); assay: Effect on pregnancy in mice as number pregnant/mated at 3 mg/mouse dose with simultaneous 0.5 mg RU-486 dose; out of 12; format: functional; procedure, shortened: as §1
[18] = molecular target: T1, Progesterone receptor (Mus musculus); assay: Effect on pregnancy in mice as implantation at 30 mg/mouse dose with simultaneous 0.5 mg RU-486 dose; format: functional; procedure, shortened: as §1
[19] = molecular target: T1, Progesterone receptor (Mus musculus); assay: Effect on pregnancy in mice as implantation at 0.5 mg/mouse dose with simultaneous 0.5 mg RU-486 dose; format: functional; procedure, shortened: as §1
[20] = molecular target: T1, Progesterone receptor (Mus musculus); assay: Effect on pregnancy in mice as percent pregnant at 0.5 mg/mouse dose with simultaneous 0.5 mg RU-486 dose; format: functional; procedure, shortened: as §1
[21] = molecular target: T1, Progesterone receptor (Mus musculus); assay: Effect on pregnancy in mice as corpora lutea at 0.5 mg/mouse dose with simultaneous 0.5 mg RU-486 dose; format: functional, organism-based; procedure, shortened: as §1
[22] = molecular target: T1, Progesterone receptor (Mus musculus); assay: Effect on pregnancy in mice as number pregnant/mated at 0.5 mg/mouse dose with simultaneous 0.5 mg RU-486 dose; out of 16; format: functional; procedure, shortened: as §1

- Corpora lutea [1]: 14.1
- Pregnant [2]: 91%
- Pregnant [3]: 100%
- Corpora lutea [4]: 14.1
- No. pregnant/mated [5]: 9
- No. pregnant/mated [6]: 10
- Implants [7]: 12
- Implants [8]: 13.7
SMILES: CC#C[C@]1(O)CC[C@H]2[C@@H]3CCC4=CC(=O)CCC4=C3[C@@H](c3ccc(N(C)C)cc3)C[C@@]21C.CC1=CC(C)(C)Nc2ccc3c(c21)C(c1cccc(Cl)c1)Oc1ccc(F)cc1-3

- Corpora lutea [1]: 13.6
- Implants [9]: 1.4
- Pregnant [2]: 10%
- Corpora lutea [10]: 12.3
- No. pregnant/mated [11]: 1
- Pregnant [3]: 16.7%
- No. pregnant/mated [12]: 5
- Pregnant [13]: 50%
- Pregnant [14]: 10%
- Corpora lutea [15]: 10.7
- Corpora lutea [4]: 11.7
- No. pregnant/mated [16]: 1
- No. pregnant/mated [17]: 2
- Implants [18]: 6.7
- Implants [7]: 1.2
- Implants [8]: 2.6
SMILES: CC#C[C@]1(O)CC[C@H]2[C@@H]3CCC4=CC(=O)CCC4=C3[C@@H](c3ccc(N(C)C)cc3)C[C@@]21C.CC(=O)O[C@]1(C(C)=O)CC[C@H]2[C@@H]3C[C@H](C)C4=CC(=O)CC[C@]4(C)[C@H]3CC[C@@]21C

- Implants [19]: 3.3
- Pregnant [20]: 18.8%
- Corpora lutea [21]: 13.4
- No. pregnant/mated [22]: 3
SMILES: CC#C[C@]1(O)CC[C@H]2[C@@H]3CCC4=CC(=O)CCC4=C3[C@@H](c3ccc(N(C)C)cc3)C[C@@]21C
